# Compound activity as filed in PubChem BioAssay.
# TAAR1 ag: agonists of human TAAR1; AID 624467; activation, % at 3 µM; 360,000 compounds, 0.99% hits; CHO RD-HGA16 TAAR1, Fluo-8 calcium fluorescence; vehicle wells 0%, saturating PEA agonist 100%; Q96RJ0;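 active = activation above the mean activation of all test compounds in the run plus 3 SD, cut at about 38% in these data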
# Target sequence (Q96RJ0 whole entry, looked up): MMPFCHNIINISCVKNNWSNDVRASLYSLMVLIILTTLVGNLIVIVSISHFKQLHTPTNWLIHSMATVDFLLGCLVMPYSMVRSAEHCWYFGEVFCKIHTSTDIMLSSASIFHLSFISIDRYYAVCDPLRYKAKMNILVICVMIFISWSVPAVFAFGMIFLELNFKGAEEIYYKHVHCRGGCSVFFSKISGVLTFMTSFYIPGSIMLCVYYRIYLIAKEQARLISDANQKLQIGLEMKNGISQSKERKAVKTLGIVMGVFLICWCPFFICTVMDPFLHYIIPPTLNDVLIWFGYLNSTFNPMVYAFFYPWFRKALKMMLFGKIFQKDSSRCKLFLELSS
#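 Test system: RD-HGA16 (CHO) cells co-expressing Gα16 and hTAAR1 | Doses: Single dose, 3 µM | Schedule: 17-24 h seeding, 75 min 37 °C dye, 30 min RT | Evaluation: % activation from peak over basal fluorescence ratio, DMSO-to-PEA scaled | Technique: Kinetic Fluo-8 calcium fluorescence | Benchmarks: Low control DMSO, high control PEA (EC100)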
# OX1R antag-1: OX1R (human) antagonism; O43613; OX1R-expressing cells, FRET antagonist read-out; inhibition, % at 6.6 µM; 330,000 compounds, 1.8% hits; AID 485270; in the data active = inhibition mostly above about 38%, no sharp cut-off; inactive = mostly below about 40%;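 also: 0% = agonist challenge alone and 100% = reference antagonist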
# TAAR1 antagonist: antagonists of human TAAR1; Q96RJ0; CHO RD-HGA16 TAAR1, Fluo-8 calcium fluorescence, antagonist; inhibition, % at 3 µM; 360,000 compounds, 1.5% hits;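 active = inhibition above a per-plate cutoff, the mean inhibition of test compounds on that plate plus 3 SD, cut at about 49% in these data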;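 also: 0% = DMSO plus EC80 beta-PEA response and 100% = DMSO alone without agonist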
#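 Material: CHO RD-HGA16 cells bearing hTAAR1; compound dosing: one-point dosing, 3 µM nominal final; schedule: dye loading 75 min at 37 °C, then 30 min room temperature; measured by: calcium fluorescence with Fluo-8; control set: vehicle and agonist controls; replication: n of 1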
# OX1R antag-2: human HCRTR1 antagonism; O43613; CHO/OX1R cells, Fluo-8 calcium fluorescence, orexin A; inhibition, % at 5 µM; 330,000 compounds, 0.43% hits;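 active = inhibition above its plate's threshold, mean inhibition of all tested compounds on the plate plus 3 SD, cut at about 37% in these data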;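 also: 0% = orexin A challenge wells and 100% = SB-334867-A antagonist wells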
# CHO parental Ca: signal in parental CHO cells, OX1R antagonist counter-screen; AID 463079; parental CHO-K1, ATP-induced calcium, Fluo-8 fluorescence; inhibition, % at 5.6 µM; 330,000 compounds, 0.63% hits;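 active = inhibition above that plate's mean sample inhibition plus 3 SD, cut at about 26% in these data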;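 also: 0% = ATP-challenged DMSO wells and 100% = DMSO wells without ATP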
#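 Assay system – parental CHO cells · Reagent – ATP stimulus · Detection – intracellular calcium via Fluo-8 no-wash fluorescent dye · Evaluation – percent inhibition of ATP-evoked calcium rise, normalized to controls · Controls – ATP wells versus no-ATP DMSO wells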
# nonsel antag count: nonselective antagonism, TAAR1 counter-screen | shares compounds with TAAR1 antagonist | counterscreen cell line, calcium fluorescence, antagonist mode | inhibition, % at 3 µM | 2,400 compounds, 77% hits | AID 651780; in the data active = inhibition above about 22%;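 also: CHO-Ga16 host cells stimulated with ATP at an EC80 level; 0% = agonist EC80 plus vehicle and 100% = vehicle without agonist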
# TAAR1 ant conf: confirmation of human TAAR1 antagonists; 2,400 compounds, 40% hits; shares compounds with TAAR1 antagonist; inhibition, % at 3 µM; AID 651785; TAAR1-expressing cells, fluorescence antagonist read-out; in the data active = inhibition above about 49%;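 also: CHO-Ga16 host cells challenged with agonist PEA near its EC80; 0% = agonist at EC80 plus vehicle and 100% = vehicle with no agonist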
# Ga16 nonsel ag: nonselective Ga16 agonist in TAAR1 antagonist counter-screen; 2,400 compounds, 18% hits; shares compounds with TAAR1 antagonist; Ga16-expressing cells, calcium fluorescence, agonist counterscreen; activation, % at 3 µM; AID 651953; in the data active = activation above about 12%;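 also: 0% = vehicle wells and 100% = saturating stimulus response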
# TAAR1 ag counter: TAAR1 agonism, antagonist counter-screen. activation, % at 3 µM. 2,400 compounds, 2% hits. hTAAR1 cell line, fluorescence activation, agonist mode. shares compounds with TAAR1 antagonist. AID 651955; in the data active = activation above about 37%;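 also: CHO cells stably expressing TAAR1 with calcium dye readout; 0% = DMSO vehicle and 100% = full agonist response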
# An asterisk follows results filed as active; / = no result given. Rows were chosen to be rich in hits. Some 4% of all compounds tested hit in one or more screens of this group.
SMILES,TAAR1 ag,OX1R antag-1,TAAR1 antagonist,OX1R antag-2,CHO parental Ca,nonsel antag count,TAAR1 ant conf,Ga16 nonsel ag,TAAR1 ag counter
O=C(COC(=O)C1C2CC3OC(=O)C1C3C2)Nc1cccc(C(F)(F)F)c1 (stereo not given),5,47,1,-5,3,/,/,/,/
O=C(CSCC(=O)N1CCCc2ccccc21)Nc1nc(-c2ccccc2)cs1,0,33*,51*,-24,-1,29*,34,3,3
COc1cc(/C=C(\C#N)c2nc3ccccc3[nH]2)ccc1Oc1ccc([N+](=O)[O-])cn1,20,25,84*,-18,-7,50*,65*,11,9
COc1ccccc1N1CCN(C(=O)CCc2nnc3ccc(N4CCC(C)CC4)nn23)CC1,7,14,53*,-29,-20,22*,43,8,10
Cc1ccc(NC(=O)NCc2ccco2)cc1[N+](=O)[O-],7,/,-8,/,/,/,/,/,/
COC(=O)c1cc2c(c3c4ccccc4n(S(=O)(=O)c4cccc(C)c4)c13)C(=O)N(Cc1ccccc1OC)C2,-1,/,3,/,/,/,/,/,/
Cc1ccc(NC(=O)C2(C)CCN2C(=O)Cc2ccccc2)cc1C (stereo not given),1,/,-14,/,/,/,/,/,/
Cc1cc(NCCc2ccc(Cl)cc2)n2ncnc2n1,8,8,8,-12,-1,/,/,/,/
Cc1cc(NCCc2c[nH]c3ccccc23)ccc1Nc1cccnc1,5,/,-7,/,/,/,/,/,/
COc1ccccc1-c1sc2ccccc2c1-c1ccc2c(c1)OCCO2,-1,11,-11,-3,-17,/,/,/,/
O=C1NC(N2CCOCC2)=N/C1=C/c1ccc2c(c1)OCO2,3,40,-20,-1,-5,/,/,/,/
c1ccc(Nc2nc(-c3ccncc3)nc3ccccc23)cc1,-1,7,2,-21,-14,/,/,/,/
COc1ccc(-c2c(-c3ccc(O)cc3O)n[nH]c2C(F)(F)F)cc1,2,7,11,-3,-14,/,/,/,/
CC(/C=C1\SC(=Nc2cccnc2)NC1=O)=C\c1ccccc1,5,18,62*,-22,-3,29*,56*,7,7
CCCC(C)C(=O)NC1CCCCN(C)C1=O (stereo not given),1,/,-1,/,/,/,/,/,/
COc1ccc(/C=N/NC(=O)c2ccccc2OCc2ccccc2)c(OC)c1,3,23,49*,-28,-39,7,31,2,1
COc1ccccc1N1CCN(C2CCCN(C(=O)CCN3CCCCO3)C2)CC1 (stereo not given),1,8,-1,-11,7,/,/,/,/
CC1C(=O)N(Cc2cn(CCC3OCCCO3)nn2)CCS(=O)(=O)N1Cc1ccc(-c2ccc(Cl)cc2)cc1 (stereo not given),19,/,87*,/,/,45*,59*,16*,10
Cc1ccc(S(=O)(=O)N2CCCCC2CCNC(=O)C(=O)NCCc2ccco2)cc1 (stereo not given),0,48,-36,9,-23,/,/,/,/
O=C(NCCc1ccc(Cl)cc1)C(=O)c1c[nH]c2ccccc12,12,5,47,-13,-11,/,/,/,/
FC(F)Oc1ccc(-c2csc(=Nc3cccnc3)n2CC2CCCO2)cc1 (stereo not given),13,30,57*,-20,-23,37*,44,8,6
Cc1ccc(-c2[nH]ncc2/C=N/n2c(C)nc3ccccc3c2=O)cc1,11,4,50*,-25,-29,23*,40,7,8
COc1ccc(-c2ccc(-c3cc(=O)oc4c(C(C)C)ccc(C)c34)cc2)cc1,5,7,-28,-6,-19,/,/,/,/
Cc1cc(C(=O)N2CCC2(C)C(=O)Nc2ccc3[nH]ncc3c2)nn1C (stereo not given),1,/,-3,/,/,/,/,/,/
COc1ccccc1C(=O)Nc1ccc(Br)cc1C,-2,40,-1,-47,-29,/,/,/,/
SMILES,TAAR1 ag,OX1R antag-1,TAAR1 antagonist,OX1R antag-2,CHO parental Ca,nonsel antag count,TAAR1 ant conf,Ga16 nonsel ag,TAAR1 ag counter
CN(CC(=O)Nc1ccc(Cl)c(C(F)(F)F)c1)C(=O)c1cc(-c2ccncc2)nc2ccccc12,9,21,50*,-5,-33,33*,53*,10,10
COc1ccc(S(=O)(=O)N2CCCCCC2)cc1C(=O)OCc1cccc(OC)c1OC,4,6,58*,-32,-22,22*,43,7,15
O=C(NCCCN1CCOCC1)c1ccccc1N1C(=O)[C@@H]2Cc3c([nH]c4ccccc34)C(c3cccc(Cl)c3)N2C1=O (stereo not given in full),18,2,71*,-17,-8,47*,70*,23*,27
COc1cccc(-c2nc(CS(=O)(=O)CC(=O)Nc3cccc(C)c3C)c(C)o2)c1,0,11,5,-17,-24,/,/,/,/
COc1ccc(Cc2nnc(NC(=O)c3ccc(OC)c(OC)c3)s2)cc1OC,1,14,-13,-14,-22,/,/,/,/
CC(=O)c1cccc(NC(=O)c2cccc3c(-c4cccc(C(N)=O)c4)coc23)c1,13,/,85*,/,/,42*,56*,13*,11
CCN(CC)S(=O)(=O)c1ccc2nc(NC(=O)c3cccs3)sc2c1,37,51,63*,3,12,18,37,10,17
CNC(=S)N/N=C/c1c(Cl)cccc1Cl,9,21,6,-17,-4,/,/,/,/
Cc1ccc(S(=O)(=O)N2CCCC(C(=O)Nc3ccc(NC(=O)c4ccccn4)cc3)C2)cc1 (stereo not given),15,9,55*,-25,-6,32*,53*,8,11
Cc1c(C(=O)Nc2ccc3c(c2)OCO3)sc2nc(-c3ccccc3)cn12,11,40,85*,-31,4,44*,63*,12*,7
Cc1cccc(N2CCN(C(=O)CCn3c(=O)[nH]c4ccsc4c3=O)CC2C)c1 (stereo not given),12,10,60*,-14,-25,23*,45,8,8
